Data from ChEMBL document CHEMBL4680306, “The 3-D conformational shape of N-naphthyl-cyclopenta[d]pyrimidines affects their potency as microtubule targeting agents and their antitumor activity” (Bioorg Med Chem, 2021).
Activity calls are given as the source filed them. The rule behind the calls is not given here.

Assays:
[1] = Antiproliferative activity against human SK-OV-3 MDR-1-6/6 cells expressing Pgp assessed as decrease in cell growth measured after 48 hrs by SRB method; assay type: functional; conditions: SK-OV-3, 48 h
[2] = Induction of microtubule depolymerisation in rat A-10 cell line measured after 18 hrs by indirect immunofluorescence method; conditions: a10
In short: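 Rat A-10 cells, chosen because they arrest in interphase without significant mitotic accumulation, were exposed to compounds for 18 h. Cellular microtubules were then visualized by indirect immunofluorescence. EC50 values come from at least three independent experiments.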

[3] = Relative resistance, ratio of IC50 for antiproliferative activity against human SK-OV-3 MDR-1-6/6 cells expressing Pgp to IC50 antiproliferative activity against human SK-OV-3 cells; assay type: functional
[4] = Relative resistance, ratio of IC50 for inhibition of beta3 Tubulin (unknown origin) expressed in human HeLa cell line assessed as inhibition of cell proliferation to IC50 antiproliferative activity against human HeLa cells
HeLa = assay: Antiproliferative activity against human HeLa cells assessed as decrease in cell growth measured after 48 hrs by SRB method; assay type: functional, cell-based
SK-OV-3 = assay: Antiproliferative activity against human SK-OV-3 cells assessed as decrease in cell growth measured after 48 hrs by SRB method; assay type: functional, cell-based; conditions: SK-OV-3, 48 h
U-251 [5] = assay: Cytotoxicity against human U251 cell line assessed as inhibition of cell growth after 48 hrs by SRB assay; assay type: functional, cell-based; conditions: U-251, 48 h
MDA-MB-435 = assay: Antiproliferative activity against human MDA-MB-435 cell line assessed as inhibition of cell proliferation measured after 48 hrs by SRB assay; assay type: functional, cell-based; conditions: MDA-MB-435, 48 h
In short: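 MDA-MB-435 melanoma cells were assessed by sulforhodamine B assay. IC50 is the mean ± SD of at least three independent experiments, each run in triplicate.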

U-251 [6] = assay: Antitumour activity against human U251 cells xenografted in NCr athymic nude nu/nu mouse assessed as decrease in tumour growth at 50 mg/kg once in a week; assay type: functional, organism-based
Bos taurus [7] = species: Bos taurus; assay: Inhibition of [3H]colchicine binding to bovine tubulin at 5 uM measured after 10 mins by scintillation counting
In short: (§1)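 Purified bovine brain tubulin at 1.0 µM was mixed with 5.0 µM [3H]colchicine and inhibitor, plus components that stabilize colchicine binding, in 5% DMSO; tubulin was added last, on ice. Binding ran 10 min at 37 °C and was stopped with ice water. Mixtures were filtered through stacked DEAE-cellulose filters, and bound radiolabel was measured by scintillation counting.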

Bos taurus [8] = species: Bos taurus; assay: Inhibition of [3H]colchicine binding to bovine tubulin at 1 uM measured after 10 mins by scintillation counting; in short: as §1
[9] = Inhibition of bovine tubulin polymerization assessed as reduction in extent of assembly preincubated for 15 mins followed by addition of reaction mixture measured after 20 mins by turbidimetric assay; set-up: species or system Bos taurus
In short: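 After chilling, GTP was added (0.4 mM final). Turbidity at 350 nm was read after a jump from 0 °C to 30 °C.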

| Structure (SMILES) | IC50 [1] [nM] | EC50 [2] [nM] | Ratio IC50 [3] | Ratio IC50 [4] | IC50 (HeLa) [nM] | IC50 (SK-OV-3) [nM] | IC50 (U-251 [5]) [nM] | IC50 (MDA-MB-435) [nM] | inhibition (U-251 [6]) | inhibition (Bos taurus [7]) [%] | inhibition (Bos taurus [8]) [%] | IC50 [9] [nM] |
| --- | --- | --- | --- | --- | --- | --- | --- | --- | --- | --- | --- | --- |
| COc1cccc2c(N(C)c3nc(C)nc4c3CCC4)cccc12 | 1300 | 3700 | 1.1 | 0.7 | 1200 | 1200 | 38.9 | 820 | – | – | – | – |
| Cn1nnc2c(C(N)=O)ncn2c1=O | – | – | – | – | – | – | – | – | Active | – | – | – |
| COc1cccc2cc(N(C)c3ncnc4c3CCC4)ccc12 | 74 | 184 | 2 | 0.8 | 56.4 | 37 | 72.5 | 34 | – | 93 | 77 | 1200 |
| COc1ccc(N(C)c2nc(C)nc3c2CCC3)c2ccccc12 | 400 | 500 | 1.2 | 0.7 | 250 | 330 | 35.1 | 230 | – | 72 | – | 1400 |
| COc1cccc2cc(N(C)c3nc(N)nc4c3CCC4)ccc12 | 19.6 | 26 | 1.3 | 0.8 | 12.6 | 14.9 | – | 8.7 | – | – | – | – |
| COc1ccc(/C=C\c2cc(OC)c(OC)c(OC)c2)cc1O [COMBRETASTATIN A4] | 6.6 | 13 | – | – | – | – | – | – | – | – | – | – |
